Bridge positions count the residues as written; N and C are the ends. Square brackets hold non-standard residues; d marks the D form. Peptide text beside a SMILES is read from it. * marks the point of attachment. X2 = CC(=O)OC[C@@H]1O[C@@H](*)[C@@H](OC(C)=O)[C@@H](OC(C)=O)[C@H]1OC(C)=O; X1 = OC[C@@H]1O[C@@H](*)[C@@H](O)[C@@H](O)[C@H]1O; Mpa = O=C(O)CCS
What was measured:
[1] = target: T1, Vasopressin receptor (Rattus norvegicus) (UniProt P48974+P30560+Q00788)
[2] = target: T1, Vasopressin receptor (Rattus norvegicus); test: Compound was tested in vitro for its ability to displace radioligand [3H]vasopressin from the vasopressin receptor in rat renal medullary membrane in presence of V1-antagonist; type: functional, cell membranes; conditions: Renal medulla
Method in brief: (§1)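 Rat renal medullary membranes (250 μg protein) incubated for 120 min at room temperature with 1 nM [3H]vasopressin and increasing peptide concentrations, with or without 10 nM of the V1 antagonist [Phenylac1,D-Tyr(Me)2,Arg6,8,Lys-NH2 9]vasopressin. Membranes were pelleted and washed, and bound label was counted by liquid scintillation.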

[3] = tested on: Rattus norvegicus; test: Area under the curve administered intraintestinal in rats.; type: ADME, organism-based; conditions: in vivo, other
Method in brief: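 Anaesthetized (Inactin) male Sprague-Dawley rats, 250–300 g, kept at 37 °C. 100 μg peptide in 1 mL 0.9% NaCl given into a cannulated, rinsed 15 cm small-intestine segment starting 10 cm distal to pylorus, after 30 min recovery. Carotid blood sampled, EDTA plasma assayed by RIA (antibody ADA 6). AUC by trapezoidal rule; mean ± SEM of n rats.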

[4] = target: T1, Vasopressin receptor (Rattus norvegicus); test: Percent inhibition of vasopressin receptor agonistic activity in vivo in rats; type: functional, organism-based; conditions: concentration not given here
Method in brief: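 Overnight-hydrated male Sprague-Dawley rats. Peptide injected 1 min before a fixed vasopressin dose, set per rat to give similar antidiuretic responses. Inhibition was read at a 330-fold molar excess over vasopressin as percent inhibition of the antidiuretic effect. Mean of two experiments.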

[5] = Bioavailability in rat administered i.d.; type: ADME, organism-based; conditions: in vivo
Method in brief: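 Computed as (AUCii/doseii)/(AUCiv/doseiv). Anaesthetized male Sprague-Dawley rats received 100 μg intraintestinally into a cannulated jejunal segment or 1.0 μg iv via jugular vein, both in 0.9% NaCl. Plasma levels by RIA; AUC by trapezoidal rule.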

[6] = Half life administered intravenously in rats.; type: ADME, organism-based; conditions: rat, in vivo, iv
Method in brief: (§2)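 Anaesthetized (Inactin) male Sprague-Dawley rats, 250–300 g. 1.0 μg peptide in 0.2 mL sterile 0.9% NaCl injected into a catheterized jugular vein. Carotid blood samples (0.2 mL) taken as EDTA plasma and quantified by RIA (ADA 6 antibody, [125I]Tyr2-DDAVP tracer). Half-life and trapezoidal AUC given as mean ± SEM of n rats.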

[7] = Cmax value administered intraintestinal in rats.; type: ADME, organism-based; conditions: rat, in vivo
Method in brief: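 Anaesthetized (Inactin) male Sprague-Dawley rats, 250–300 g, 37 °C. 100 μg peptide in 1 mL 0.9% NaCl given into a cannulated 15 cm intestinal segment. Plasma peptide measured by RIA at set time points; the maximal plasma concentration is reported as mean ± SEM of n rats.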

[8] = Degradation in vitro by rat intestinal juice.; type: ADME, organism-based
Method in brief: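 Rat intestinal juice was a 0.9% NaCl rinse of a 10 cm small-intestine segment, centrifuged at 10000g and stored at −20 °C. Incubation matched the chymotrypsin assay (1 mM peptide, 37 °C, pH 7.8) except for 165 mM Tris. Juice amount was set to degrade DDAVP at 2%/min. Time course by RP-HPLC.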

[9] = target: T1, Vasopressin receptor (Rattus norvegicus); test: Compound was tested in vitro for its ability to displace radioligand [3H]vasopressin from the vasopressin receptor in rat renal medullary membrane in absence of V1-antagonist; type: functional, cell membranes; conditions: Renal medulla
Method in brief: as §1

[10] = Degradation in vitro by alpha-chymotrypsin.; type: ADME
Method in brief: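 Peptide (1 mM final) incubated with α-chymotrypsin (1 mg/mL final) at 37 °C in 25 mM Tris, 65 mM NaCl, 2.5 mM CaCl2, pH 7.8. Reaction stopped with ice-cold TCA and centrifuged. Remaining peptide measured over time by RP-HPLC against an enzyme-free reference, giving the half-life.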

[11] = Relative transport rate as the ratio of transport rate to that of PEG 4000.; type: ADME
Method in brief: (§3)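 Rat small-intestine pieces, about 35 cm distal to pylorus and free of Peyer's patches, mounted in a modified Ussing chamber (1.47 cm2) at 37 °C in oxygenated Krebs-Ringer, pH 7.4. Peptide, [3H]PEG 1000 and [14C]PEG 4000 added apically. Basolateral samples taken every 15 min and assayed by RIA or scintillation counting. Papp = (dQ/dt)/(A·C0), expressed relative to each PEG.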

[12] = tested on: Rattus norvegicus; test: Area under the curve administered intravenously in rats.; type: ADME, organism-based; conditions: in vivo, iv
Method in brief: as §2

[13] = Relative transport rate as the ratio of transport rate to that of PEG 1000.; type: ADME
Method in brief: as §3

Antidiuretic activity [1]	Displacement [2] [%]	AUC [3] [ng·h/mL]	inhibition [4] [%]	bioavailability [5] [%]	half-life [6] [min]	Cmax [7] [ng/mL]	half-life [8] [min]	Displacement [9] [%]	half-life [10] [min]	Ratio [11]	AUC [12] [ng·h/mL]	Ratio [13]	SMILES
810 IU µM-1	–	–	–	–	–	–	–	–	–	–	–	–	NC(=O)CNC(=O)[C@H](CCCN=C(N)N)NC(=O)[C@@H]1CCCN1C(=O)[C@@H]1CSSCCC(=O)N[C@H](Cc2ccc(O)cc2)C(=O)N[C@@H](Cc2ccccc2)C(=O)N[C@@H](CO)C(=O)N[C@@H](CC(N)=O)C(=O)N1
0.31 IU µM-1	45	10.3	3	2.1	35	3.6	230	45	180	2.83	4.97	1.09	CC(=O)OC[C@@H]1O[C@@H](OC[C@@H]2NC(=O)[C@H](Cc3ccccc3)NC(=O)[C@H](Cc3ccc(O)cc3)NC(=O)CCSSC[C@@H](C(=O)N3CCC[C@H]3C(=O)N[C@@H](CCCN=C(N)N)C(=O)NCC(N)=O)NC(=O)[C@H](CC(N)=O)NC2=O)[C@@H](OC(C)=O)[C@@H](OC(C)=O)[C@H]1OC(C)=O ([Mpa]YFS(X2)NCPRG-NH2; disulfide 1-6)
0.06 IU µM-1	55	5.75	4	1.6	20	2.5	320	55	37	2.56	3.52	0.96	NC(=O)CNC(=O)[C@H](CCCN=C(N)N)NC(=O)[C@@H]1CCCN1C(=O)[C@@H]1CSSCCC(=O)N[C@@H](Cc2ccc(O)cc2)C(=O)N[C@@H](Cc2ccccc2)C(=O)N[C@@H](CO[C@@H]2O[C@@H](CO)[C@H](O)[C@H](O)[C@@H]2O)C(=O)N[C@@H](CC(N)=O)C(=O)N1 ([Mpa]YFS(X1)NCPRG-NH2; disulfide 1-6)
–	–	0.867	–	0.1	39	0.8	20	–	13	1.57	7.65	0.57	NC(=O)CC[C@@H]1NC(=O)[C@H](Cc2ccccc2)NC(=O)[C@H](Cc2ccc(O)cc2)NC(=O)CCSSC[C@@H](C(=O)N2CCC[C@H]2C(=O)N[C@H](CCCN=C(N)N)C(=O)NCC(N)=O)NC(=O)[C@H](CC(N)=O)NC1=O [DESMOPRESSIN]
–	–	2.35	–	0.5	32	1.4	280	–	37	1.66	4.63	0.62	NC(=O)CNC(=O)[C@@H](CCCN=C(N)N)NC(=O)[C@@H]1CCCN1C(=O)[C@@H]1CSSCCC(=O)N[C@H](Cc2ccc(O)cc2)C(=O)N[C@@H](Cc2ccccc2)C(=O)N[C@@H](CO)C(=O)N[C@@H](CC(N)=O)C(=O)N1
